Experimental data taken from ChEMBL document CHEMBL1153591, “Exploring bis-(indolyl)methane moiety as an alternative and innovative CAP group in the design of histone deacetylase (HDAC) inhibitors” (Bioorg Med Chem Lett, 2009).
pIC50: −log10 of the molar value. Blank lines part the entries; values can stand above or below the compound they belong to.

Assays:
NCI-H460 = experiment: Cytotoxicity against human H460 cells after 24 hrs by sulforhodamine B assay; format: functional, cell-based; conditions: NCI-H460, 24 h
HCT-116 = experiment: Cytotoxicity against human HCT116 cells after 24 hrs by sulforhodamine B assay; format: functional, cell-based; conditions: HCT-116, 24 h
Histone deacetylase 3 = Histone deacetylase 3 (Homo sapiens, UniProt O15379); experiment: Inhibition of human HDAC3 by fluorimetry
Chain of Histone deacetylase 3 (O15379 whole entry, the tested form may be a part, canonical isoform): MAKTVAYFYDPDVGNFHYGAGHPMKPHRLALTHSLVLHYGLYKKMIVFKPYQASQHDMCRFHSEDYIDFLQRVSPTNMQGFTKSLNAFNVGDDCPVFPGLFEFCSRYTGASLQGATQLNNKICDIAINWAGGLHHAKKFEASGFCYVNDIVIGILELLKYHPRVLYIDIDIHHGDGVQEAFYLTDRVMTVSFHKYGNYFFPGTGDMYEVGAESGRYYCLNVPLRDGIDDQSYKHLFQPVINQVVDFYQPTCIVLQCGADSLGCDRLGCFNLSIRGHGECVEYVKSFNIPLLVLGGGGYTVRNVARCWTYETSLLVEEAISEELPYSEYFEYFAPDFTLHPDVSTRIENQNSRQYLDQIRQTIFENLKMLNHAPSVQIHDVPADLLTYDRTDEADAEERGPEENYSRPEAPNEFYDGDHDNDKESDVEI
Procedure, shortened: (§1)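 Each purified single HDAC isoform incubated with fluorogenic substrate, a p53 fragment (residues […], Arg-His-Lys-Lys(Ac)) carrying an ε-acetylated lysine; deacetylation releases fluorophore, read by fluorimeter. Compounds tested as 10 doses, 1:3 serial dilution starting from 50 µM solution. IC50 from dose-response inhibition curves; trichostatin A as reference compound.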

Histone deacetylase 8 = molecular target: T1, Histone deacetylase 8 (Homo sapiens, UniProt Q9BY41); experiment: Inhibition of human HDAC8 by fluorimetry; procedure, shortened: as §1
T1 sequence (Q9BY41 whole entry): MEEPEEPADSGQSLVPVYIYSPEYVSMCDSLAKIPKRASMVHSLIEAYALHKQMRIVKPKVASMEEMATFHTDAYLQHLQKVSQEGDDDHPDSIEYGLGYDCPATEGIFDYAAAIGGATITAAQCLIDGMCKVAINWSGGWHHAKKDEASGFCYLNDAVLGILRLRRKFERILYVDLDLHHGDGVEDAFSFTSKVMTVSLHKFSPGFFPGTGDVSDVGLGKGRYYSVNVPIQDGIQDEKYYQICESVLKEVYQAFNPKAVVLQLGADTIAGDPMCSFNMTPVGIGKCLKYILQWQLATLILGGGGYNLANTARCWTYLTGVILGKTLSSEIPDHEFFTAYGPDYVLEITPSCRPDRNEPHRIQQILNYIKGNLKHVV

[1] = molecular target: T2, Polyamine deacetylase HDAC10 (Homo sapiens, UniProt Q969S8); experiment: Inhibition of human HDAC10 by fluorimetry; procedure, shortened: as §1
T2 sequence (Q969S8 whole entry): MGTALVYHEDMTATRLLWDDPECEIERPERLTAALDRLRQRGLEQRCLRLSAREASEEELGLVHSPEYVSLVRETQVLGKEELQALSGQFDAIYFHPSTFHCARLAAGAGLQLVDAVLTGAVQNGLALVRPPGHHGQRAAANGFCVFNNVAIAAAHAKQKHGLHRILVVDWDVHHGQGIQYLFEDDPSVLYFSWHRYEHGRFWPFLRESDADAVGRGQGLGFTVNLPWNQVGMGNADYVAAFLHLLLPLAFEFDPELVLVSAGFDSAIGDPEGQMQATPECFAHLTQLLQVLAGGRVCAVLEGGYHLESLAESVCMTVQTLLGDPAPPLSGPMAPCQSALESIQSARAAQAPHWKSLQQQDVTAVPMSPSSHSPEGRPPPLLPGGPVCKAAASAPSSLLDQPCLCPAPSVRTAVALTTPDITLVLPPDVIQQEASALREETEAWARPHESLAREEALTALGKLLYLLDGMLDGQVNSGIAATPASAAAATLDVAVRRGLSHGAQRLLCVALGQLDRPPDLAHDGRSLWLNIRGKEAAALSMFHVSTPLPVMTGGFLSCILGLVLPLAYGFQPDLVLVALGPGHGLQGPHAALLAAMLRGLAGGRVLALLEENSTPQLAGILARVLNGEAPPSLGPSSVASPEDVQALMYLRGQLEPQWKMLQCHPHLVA

[2] = molecular target: T3, Protein deacetylase HDAC6 (Homo sapiens, UniProt Q9UBN7); experiment: Inhibition of human HDAC6 by fluorimetry; procedure, shortened: as §1
T3 sequence (Q9UBN7 whole entry): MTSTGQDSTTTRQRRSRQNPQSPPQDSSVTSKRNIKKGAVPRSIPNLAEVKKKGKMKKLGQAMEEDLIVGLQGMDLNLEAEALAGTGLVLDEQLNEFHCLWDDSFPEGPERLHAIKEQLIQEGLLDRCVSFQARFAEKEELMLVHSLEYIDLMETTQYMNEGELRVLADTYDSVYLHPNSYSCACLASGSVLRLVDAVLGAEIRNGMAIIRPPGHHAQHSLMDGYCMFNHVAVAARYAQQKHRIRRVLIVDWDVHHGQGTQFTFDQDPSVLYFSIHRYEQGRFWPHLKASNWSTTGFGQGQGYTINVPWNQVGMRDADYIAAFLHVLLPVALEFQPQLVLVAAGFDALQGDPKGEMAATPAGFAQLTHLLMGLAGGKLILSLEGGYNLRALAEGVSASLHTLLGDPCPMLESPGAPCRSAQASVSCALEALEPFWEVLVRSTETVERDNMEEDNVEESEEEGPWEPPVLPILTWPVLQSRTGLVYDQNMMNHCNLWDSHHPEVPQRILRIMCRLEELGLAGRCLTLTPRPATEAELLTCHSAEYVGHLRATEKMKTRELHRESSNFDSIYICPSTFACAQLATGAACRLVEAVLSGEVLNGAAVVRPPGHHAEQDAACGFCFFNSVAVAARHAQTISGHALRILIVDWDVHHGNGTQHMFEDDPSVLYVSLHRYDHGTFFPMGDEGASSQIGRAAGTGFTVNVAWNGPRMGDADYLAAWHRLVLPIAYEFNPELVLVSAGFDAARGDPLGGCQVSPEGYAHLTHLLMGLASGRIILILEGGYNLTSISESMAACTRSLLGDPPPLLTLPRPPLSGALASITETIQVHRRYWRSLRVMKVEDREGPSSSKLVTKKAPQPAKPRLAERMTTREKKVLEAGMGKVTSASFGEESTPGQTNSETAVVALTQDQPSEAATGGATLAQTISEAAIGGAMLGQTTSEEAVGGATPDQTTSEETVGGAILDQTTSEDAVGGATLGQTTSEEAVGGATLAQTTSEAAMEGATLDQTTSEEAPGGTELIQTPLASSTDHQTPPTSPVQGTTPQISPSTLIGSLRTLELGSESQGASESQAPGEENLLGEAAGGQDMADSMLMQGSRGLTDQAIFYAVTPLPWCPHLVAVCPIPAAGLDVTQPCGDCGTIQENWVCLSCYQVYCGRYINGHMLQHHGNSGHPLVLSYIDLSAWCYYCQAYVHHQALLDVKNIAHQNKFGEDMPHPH

Histone deacetylase 2 = Histone deacetylase 2 (Homo sapiens, UniProt Q92769); experiment: Inhibition of human HDAC2 by fluorimetry; procedure, shortened: as §1
Chain of Histone deacetylase 2 (Q92769 whole entry): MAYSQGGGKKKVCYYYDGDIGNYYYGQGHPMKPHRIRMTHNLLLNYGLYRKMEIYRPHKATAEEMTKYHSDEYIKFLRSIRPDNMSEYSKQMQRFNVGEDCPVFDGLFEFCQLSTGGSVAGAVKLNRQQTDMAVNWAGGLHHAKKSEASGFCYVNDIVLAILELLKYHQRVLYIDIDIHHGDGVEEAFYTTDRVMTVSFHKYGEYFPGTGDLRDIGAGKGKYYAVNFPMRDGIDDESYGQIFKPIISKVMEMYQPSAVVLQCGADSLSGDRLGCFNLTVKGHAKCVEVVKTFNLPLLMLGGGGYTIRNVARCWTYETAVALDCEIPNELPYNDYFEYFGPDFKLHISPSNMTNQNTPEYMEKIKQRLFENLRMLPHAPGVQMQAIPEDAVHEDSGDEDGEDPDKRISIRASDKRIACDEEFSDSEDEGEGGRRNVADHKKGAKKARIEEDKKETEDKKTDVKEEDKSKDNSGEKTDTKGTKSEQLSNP

Histone deacetylase 9 = Histone deacetylase 9 (Homo sapiens, UniProt Q9UKV0); experiment: Inhibition of human HDAC9 by fluorimetry; procedure, shortened: as §1
Chain of Histone deacetylase 9 (Q9UKV0 whole entry): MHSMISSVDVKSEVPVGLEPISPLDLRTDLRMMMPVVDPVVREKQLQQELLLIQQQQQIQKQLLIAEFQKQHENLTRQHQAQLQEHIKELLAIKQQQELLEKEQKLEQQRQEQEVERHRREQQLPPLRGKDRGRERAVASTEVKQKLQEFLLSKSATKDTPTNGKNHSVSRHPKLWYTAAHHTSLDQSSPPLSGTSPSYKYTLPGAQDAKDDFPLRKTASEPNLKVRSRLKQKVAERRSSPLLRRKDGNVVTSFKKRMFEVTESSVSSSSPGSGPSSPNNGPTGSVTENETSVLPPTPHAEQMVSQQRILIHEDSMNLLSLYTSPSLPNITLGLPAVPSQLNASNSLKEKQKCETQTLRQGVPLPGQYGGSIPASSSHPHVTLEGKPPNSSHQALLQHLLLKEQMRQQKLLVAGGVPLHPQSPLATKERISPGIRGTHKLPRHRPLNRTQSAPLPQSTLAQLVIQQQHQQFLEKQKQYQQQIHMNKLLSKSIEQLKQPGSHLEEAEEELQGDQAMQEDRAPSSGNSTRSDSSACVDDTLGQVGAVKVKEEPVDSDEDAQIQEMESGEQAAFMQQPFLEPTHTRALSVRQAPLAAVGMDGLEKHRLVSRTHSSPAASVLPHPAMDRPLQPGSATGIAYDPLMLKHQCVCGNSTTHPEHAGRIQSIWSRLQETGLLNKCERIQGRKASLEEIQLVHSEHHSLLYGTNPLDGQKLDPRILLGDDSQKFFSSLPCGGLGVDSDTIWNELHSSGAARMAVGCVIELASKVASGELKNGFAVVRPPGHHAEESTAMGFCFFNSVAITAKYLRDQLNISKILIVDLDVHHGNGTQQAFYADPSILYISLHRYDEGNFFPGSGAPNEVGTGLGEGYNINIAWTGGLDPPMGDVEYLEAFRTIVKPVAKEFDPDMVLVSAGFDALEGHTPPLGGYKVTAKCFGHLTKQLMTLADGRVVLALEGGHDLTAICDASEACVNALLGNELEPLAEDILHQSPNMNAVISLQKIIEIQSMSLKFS

Histone deacetylase 11 = molecular target: T4, Histone deacetylase 11 (Homo sapiens, UniProt Q96DB2); experiment: Inhibition of human HDAC11 by fluorimetry; procedure, shortened: as §1
T4 sequence (Q96DB2 whole entry): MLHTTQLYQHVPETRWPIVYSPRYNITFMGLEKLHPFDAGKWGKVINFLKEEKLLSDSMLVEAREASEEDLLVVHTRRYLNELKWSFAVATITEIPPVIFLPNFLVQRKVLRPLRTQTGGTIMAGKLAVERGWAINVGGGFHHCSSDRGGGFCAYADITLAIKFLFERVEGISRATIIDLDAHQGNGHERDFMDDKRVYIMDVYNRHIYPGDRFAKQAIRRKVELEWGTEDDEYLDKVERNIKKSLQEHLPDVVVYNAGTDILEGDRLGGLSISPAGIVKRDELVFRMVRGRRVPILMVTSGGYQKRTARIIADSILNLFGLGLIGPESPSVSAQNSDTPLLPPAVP

Histone deacetylase 1 = Histone deacetylase 1 (Homo sapiens, UniProt Q13547); experiment: Inhibition of human HDAC1 by fluorimetry; procedure, shortened: as §1
Chain of Histone deacetylase 1 (Q13547 whole entry): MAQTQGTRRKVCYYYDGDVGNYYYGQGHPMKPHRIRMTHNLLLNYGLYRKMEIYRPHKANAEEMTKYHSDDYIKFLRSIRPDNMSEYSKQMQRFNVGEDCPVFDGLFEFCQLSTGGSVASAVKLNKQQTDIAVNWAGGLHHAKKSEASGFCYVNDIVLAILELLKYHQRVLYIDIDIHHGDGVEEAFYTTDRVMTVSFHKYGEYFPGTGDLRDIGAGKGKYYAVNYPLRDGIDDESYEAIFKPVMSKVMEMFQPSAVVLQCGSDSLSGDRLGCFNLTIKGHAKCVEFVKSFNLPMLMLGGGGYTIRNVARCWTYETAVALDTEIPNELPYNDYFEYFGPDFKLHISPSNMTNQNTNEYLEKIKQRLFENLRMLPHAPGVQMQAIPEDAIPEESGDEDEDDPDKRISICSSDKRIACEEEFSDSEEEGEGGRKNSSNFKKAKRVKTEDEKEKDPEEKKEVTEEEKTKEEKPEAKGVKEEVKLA

Histone deacetylase 4 = Histone deacetylase 4 (Homo sapiens, UniProt P56524); experiment: Inhibition of human HDAC4 by fluorimetry; procedure, shortened: as §1
Chain of Histone deacetylase 4 (P56524 whole entry): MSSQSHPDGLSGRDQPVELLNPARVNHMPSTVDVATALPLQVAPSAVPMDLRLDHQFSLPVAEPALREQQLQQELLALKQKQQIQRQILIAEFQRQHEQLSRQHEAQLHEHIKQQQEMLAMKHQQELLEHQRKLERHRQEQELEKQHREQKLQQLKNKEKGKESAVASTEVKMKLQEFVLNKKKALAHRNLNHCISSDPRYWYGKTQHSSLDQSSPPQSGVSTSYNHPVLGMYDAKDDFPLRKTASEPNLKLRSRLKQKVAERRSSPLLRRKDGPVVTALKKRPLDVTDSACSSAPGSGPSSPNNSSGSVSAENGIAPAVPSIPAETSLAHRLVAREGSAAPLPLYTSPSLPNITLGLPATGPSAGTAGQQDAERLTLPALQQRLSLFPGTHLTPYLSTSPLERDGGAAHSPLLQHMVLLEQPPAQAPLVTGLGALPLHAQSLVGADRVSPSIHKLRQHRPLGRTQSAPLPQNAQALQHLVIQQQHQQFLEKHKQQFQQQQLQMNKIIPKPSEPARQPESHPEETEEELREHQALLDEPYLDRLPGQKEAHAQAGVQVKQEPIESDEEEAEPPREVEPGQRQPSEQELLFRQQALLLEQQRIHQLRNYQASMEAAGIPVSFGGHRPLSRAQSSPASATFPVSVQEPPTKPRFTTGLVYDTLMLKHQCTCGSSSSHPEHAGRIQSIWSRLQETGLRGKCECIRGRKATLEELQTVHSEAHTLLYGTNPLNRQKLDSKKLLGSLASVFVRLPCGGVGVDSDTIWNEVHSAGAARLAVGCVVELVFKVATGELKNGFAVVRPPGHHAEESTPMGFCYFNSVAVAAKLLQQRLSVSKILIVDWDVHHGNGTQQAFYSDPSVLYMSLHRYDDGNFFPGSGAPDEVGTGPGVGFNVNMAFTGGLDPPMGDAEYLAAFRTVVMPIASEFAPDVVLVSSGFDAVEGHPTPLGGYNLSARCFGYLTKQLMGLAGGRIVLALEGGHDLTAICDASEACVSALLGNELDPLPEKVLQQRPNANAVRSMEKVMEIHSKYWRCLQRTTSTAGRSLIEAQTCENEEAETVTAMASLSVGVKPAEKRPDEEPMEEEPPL

Histone deacetylase 5 = Histone deacetylase 5 (Homo sapiens, UniProt Q9UQL6); experiment: Inhibition of human HDAC5 by fluorimetry; procedure, shortened: as §1
Chain of Histone deacetylase 5 (Q9UQL6 whole entry): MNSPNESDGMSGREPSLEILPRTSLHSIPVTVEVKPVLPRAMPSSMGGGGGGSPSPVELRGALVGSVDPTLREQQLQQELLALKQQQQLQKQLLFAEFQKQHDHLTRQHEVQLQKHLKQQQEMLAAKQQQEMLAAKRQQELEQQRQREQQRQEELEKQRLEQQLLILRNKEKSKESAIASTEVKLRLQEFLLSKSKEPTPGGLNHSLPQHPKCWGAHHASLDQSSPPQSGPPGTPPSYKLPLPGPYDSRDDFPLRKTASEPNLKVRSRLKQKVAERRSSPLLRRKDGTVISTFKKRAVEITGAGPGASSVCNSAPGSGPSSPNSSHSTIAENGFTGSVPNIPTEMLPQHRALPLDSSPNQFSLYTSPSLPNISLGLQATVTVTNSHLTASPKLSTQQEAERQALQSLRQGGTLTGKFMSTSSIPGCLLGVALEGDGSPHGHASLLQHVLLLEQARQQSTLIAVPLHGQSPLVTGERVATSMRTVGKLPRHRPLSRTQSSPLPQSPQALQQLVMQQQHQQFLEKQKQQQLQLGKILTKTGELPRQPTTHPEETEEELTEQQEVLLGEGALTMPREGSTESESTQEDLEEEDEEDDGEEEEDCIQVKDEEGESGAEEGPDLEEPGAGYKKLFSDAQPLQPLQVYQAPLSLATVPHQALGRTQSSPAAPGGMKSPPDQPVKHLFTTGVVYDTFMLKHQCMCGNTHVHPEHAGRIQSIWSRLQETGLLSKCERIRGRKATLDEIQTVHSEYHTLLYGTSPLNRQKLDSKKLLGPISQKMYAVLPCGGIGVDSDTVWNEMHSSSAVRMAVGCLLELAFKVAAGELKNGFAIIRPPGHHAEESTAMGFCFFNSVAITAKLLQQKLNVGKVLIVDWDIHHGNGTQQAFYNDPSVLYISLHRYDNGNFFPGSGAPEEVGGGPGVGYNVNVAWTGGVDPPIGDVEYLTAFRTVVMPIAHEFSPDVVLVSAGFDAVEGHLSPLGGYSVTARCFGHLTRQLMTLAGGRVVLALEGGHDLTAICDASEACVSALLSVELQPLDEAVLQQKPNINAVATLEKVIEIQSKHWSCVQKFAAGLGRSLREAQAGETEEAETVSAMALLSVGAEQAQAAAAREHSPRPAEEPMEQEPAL

Histone deacetylase 7 = molecular target: T5, Histone deacetylase 7 (Homo sapiens, UniProt Q8WUI4); experiment: Inhibition of human HDAC7 by fluorimetry
T5 sequence (Q8WUI4 whole entry): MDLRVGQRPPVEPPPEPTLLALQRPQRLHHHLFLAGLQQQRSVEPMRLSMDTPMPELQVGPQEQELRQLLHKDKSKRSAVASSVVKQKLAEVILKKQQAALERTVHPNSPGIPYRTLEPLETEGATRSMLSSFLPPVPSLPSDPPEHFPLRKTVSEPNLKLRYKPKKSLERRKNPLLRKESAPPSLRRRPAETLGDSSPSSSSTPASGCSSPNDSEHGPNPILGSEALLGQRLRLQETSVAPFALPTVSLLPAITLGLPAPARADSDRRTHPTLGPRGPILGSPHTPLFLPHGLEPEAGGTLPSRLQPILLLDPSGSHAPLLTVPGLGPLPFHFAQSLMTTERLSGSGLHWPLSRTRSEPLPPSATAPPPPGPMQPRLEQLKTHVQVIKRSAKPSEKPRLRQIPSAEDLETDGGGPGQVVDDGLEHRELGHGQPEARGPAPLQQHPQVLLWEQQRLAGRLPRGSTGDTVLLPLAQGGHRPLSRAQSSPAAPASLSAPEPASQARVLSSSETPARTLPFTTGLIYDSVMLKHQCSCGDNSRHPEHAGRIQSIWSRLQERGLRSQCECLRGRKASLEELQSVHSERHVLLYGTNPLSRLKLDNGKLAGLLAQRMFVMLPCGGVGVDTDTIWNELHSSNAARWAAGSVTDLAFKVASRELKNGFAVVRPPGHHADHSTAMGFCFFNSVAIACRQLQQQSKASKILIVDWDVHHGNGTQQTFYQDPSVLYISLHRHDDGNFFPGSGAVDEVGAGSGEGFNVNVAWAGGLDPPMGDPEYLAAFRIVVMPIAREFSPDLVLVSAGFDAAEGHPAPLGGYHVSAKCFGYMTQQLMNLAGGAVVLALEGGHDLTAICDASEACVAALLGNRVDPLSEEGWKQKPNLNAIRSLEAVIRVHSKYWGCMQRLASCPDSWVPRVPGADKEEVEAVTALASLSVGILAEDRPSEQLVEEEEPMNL

Structure (SMILES): O=C(CCC(c1c[nH]c2ccccc12)c1c[nH]c2ccccc12)NO
pIC50 (NCI-H460): < 4.70
pIC50 (HCT-116): < 4.70

Structure (SMILES): Cc1[nH]c2ccccc2c1C(c1ccc(/C=C/C(=O)NO)cc1)c1c(C)[nH]c2ccccc12
pIC50 (NCI-H460): < 4.70
pIC50 (HCT-116): < 4.70

Structure (SMILES): Cn1cc(C(CCCCCC(=O)NO)c2cn(C)c3ccccc23)c2ccccc21
pIC50 (NCI-H460): 5.06
pIC50 (HCT-116): 5.18

Structure (SMILES): Cc1[nH]c2ccccc2c1C(CCCCCC(=O)NO)c1c(C)[nH]c2ccccc12
pIC50 (NCI-H460): 5.37
pIC50 (HCT-116): 5.49

Structure (SMILES): O=C(CCCCCc1c[nH]c2ccccc12)NO
pIC50 (NCI-H460): 4.66
pIC50 (HCT-116): 4.82

Structure (SMILES): O=C(CCCCCC(c1c[nH]c2cccc(F)c12)c1c[nH]c2cccc(F)c12)NO
pIC50 (NCI-H460): 6.15
pIC50 (HCT-116): 6.40

Structure (SMILES): O=C(CCCC(c1c[nH]c2ccccc12)c1c[nH]c2ccccc12)NO
pIC50 (NCI-H460): < 4.70
pIC50 (HCT-116): < 4.70

Structure (SMILES): CN(O)C(=O)CCCCCC(c1c[nH]c2ccccc12)c1c[nH]c2ccccc12
pIC50 (NCI-H460): < 4.70
pIC50 (HCT-116): < 4.70

pIC50 (Histone deacetylase 3): 6.46
pIC50 (Histone deacetylase 8): 6.62
pIC50 [1]: 6.06
pIC50 [2]: 8.22
pIC50 (Histone deacetylase 2): 5.70
pIC50 (Histone deacetylase 9): 6.19
pIC50 (Histone deacetylase 11): 6.37
pIC50 (Histone deacetylase 1): 6.14
pIC50 (Histone deacetylase 4): 5.89
pIC50 (Histone deacetylase 5): 6.23
Structure (SMILES): O=C(CCCCCC(c1c[nH]c2ccccc12)c1c[nH]c2ccccc12)NO
pIC50 (NCI-H460): 5.92
pIC50 (HCT-116): 6.22

pIC50 (Histone deacetylase 3): 6.36
pIC50 (Histone deacetylase 8): 6.14
pIC50 [1]: 5.33
pIC50 [2]: 5.31
pIC50 (Histone deacetylase 2): 5.41
pIC50 (Histone deacetylase 9): 5.48
pIC50 (Histone deacetylase 11): 6.39
pIC50 (Histone deacetylase 1): 5.32
pIC50 (Histone deacetylase 4): 5.32
pIC50 (Histone deacetylase 5): 5.31
pIC50 (Histone deacetylase 7): 5.38
Structure (SMILES): O=C(/C=C/c1ccc(C(c2c[nH]c3ccccc23)c2c[nH]c3ccccc23)cc1)NO
pIC50 (NCI-H460): 5.59
pIC50 (HCT-116): 5.59
